# Measurements from ChEMBL document CHEMBL4680319, “Synthesis and evaluation of tiaprofenic acid-derived UCHL5 deubiquitinase inhibitors” (Bioorg Med Chem, 2021).
# Activity calls are given as the source filed them. No cut-off for these calls is given here.
# Experiments:
# [1] = biological target: T1, Ubiquitin carboxyl-terminal hydrolase isozyme L5 (Homo sapiens, UniProt Q9Y5K5); experiment: (§1) Inhibition of N-terminal His6-tagged recombinant human UCHL5 expressed in Escherichia coli BL21 (DE3) codon cells assessed as reduction in cleavage of Ubiquitin-Rhodamine110-glycine to Ubiquitin and Rhodamine110-glycine using Ub-Rho 110 as substrate incubated for 30 mins by fluorescence based assay
# T1 sequence (Q9Y5K5 whole entry): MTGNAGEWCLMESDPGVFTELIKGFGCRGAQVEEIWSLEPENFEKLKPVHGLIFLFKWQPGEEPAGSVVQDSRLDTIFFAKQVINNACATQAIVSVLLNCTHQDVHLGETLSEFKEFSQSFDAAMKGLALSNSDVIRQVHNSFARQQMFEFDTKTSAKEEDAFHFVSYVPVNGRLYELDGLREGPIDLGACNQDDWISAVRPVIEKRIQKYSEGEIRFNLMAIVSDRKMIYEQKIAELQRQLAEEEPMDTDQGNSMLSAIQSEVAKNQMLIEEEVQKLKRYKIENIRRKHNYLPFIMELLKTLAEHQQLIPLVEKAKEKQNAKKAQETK
# In short: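 His-tagged human UCHL5 from pET151 in E. coli BL21(DE3) codon+ RIL, Ni-NTA purified; 0.464 nM enzyme, 1 μM Ub-Rho in 50 mM Tris-HCl pH 7.5, 150 mM NaCl, 0.1 mg/ml ovalbumin, 0.5 mM EDTA, 2.5 mM DTT; started by enzyme addition.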
# [2] = biological target: T2, Ubiquitin carboxyl-terminal hydrolase isozyme L1 (Homo sapiens, UniProt P09936); experiment: as §1, with “of” for “of N-terminal His6-tagged”, “N-terminal MET and His6-tagged UCHL1 (Gln2 to Ala223 residues)” for “UCHL5”, “coli” for “coli BL21 (DE3) codon cells”
# T2 sequence (P09936 whole entry): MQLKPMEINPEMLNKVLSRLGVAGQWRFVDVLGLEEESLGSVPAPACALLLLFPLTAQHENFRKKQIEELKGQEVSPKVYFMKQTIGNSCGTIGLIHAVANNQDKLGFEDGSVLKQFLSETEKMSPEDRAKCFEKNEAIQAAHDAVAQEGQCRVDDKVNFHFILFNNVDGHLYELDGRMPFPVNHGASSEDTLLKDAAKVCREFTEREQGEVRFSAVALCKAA
# In short: (§2)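 Commercial enzymes at UCHL1 1.2 nM or UCHL3 32 pM, with 1 μM Ub-Rho in 50 mM Tris-HCl pH 7.5, 150 mM NaCl, 0.1 mg/ml ovalbumin, 0.5 mM EDTA, 2.5 mM DTT.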
# [3] = biological target: Ubiquitin carboxyl-terminal hydrolase isozyme L1 (Homo sapiens) (UniProt P09936); experiment: as above; in short: as §2
# Homo sapiens = species: Homo sapiens; experiment: as §1, with “[…] N-terminal GST/His6-tagged RPN13” for “expressed”, “substrate at 100 uM” for “substrate”, “assay relative to control” for “assay”
# In short: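 UCHL5 (0.464 nM, His-tagged, Ni-NTA purified from E. coli) combined with separately expressed Rpn13 (915 nM); each derivative tested at 100 μM. Buffer 50 mM Tris-HCl pH 7.5, 150 mM NaCl, 0.1 mg/ml ovalbumin, 0.5 mM EDTA, 2.5 mM DTT. Reaction started with UCHL5; Ub-Rho 1 μM; fluorescence ex 485/em 535 nm read over 30 min at RT. n = 2 independent experiments.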
# [4] = biological target: T3, Ubiquitin carboxyl-terminal hydrolase isozyme L3 (Homo sapiens) (UniProt P15374); experiment: (§3) Inhibition of recombinant human UCHL3 assessed as reduction in cleavage of Ubiquitin-Rhodamine110-glycine to Ubiquitin and Rhodamine110-glycine using Ub-Rho 110 as substrate incubated for 30 mins by fluorescence based assay; in short: as §2
# T3 sequence (whole entry): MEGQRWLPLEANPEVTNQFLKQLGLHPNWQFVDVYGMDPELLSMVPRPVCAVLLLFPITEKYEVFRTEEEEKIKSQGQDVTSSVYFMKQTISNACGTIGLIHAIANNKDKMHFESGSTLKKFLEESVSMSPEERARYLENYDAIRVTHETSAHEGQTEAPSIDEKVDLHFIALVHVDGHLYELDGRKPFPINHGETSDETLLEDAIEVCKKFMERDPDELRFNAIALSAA
# [5] = biological target: T4, Ubiquitin carboxyl-terminal hydrolase isozyme L3 (Homo sapiens, UniProt P15374); experiment: as §3; in short: as §2
# T4 sequence (P15374 whole entry): T3 sequence (whole entry)
# [6] = biological target: T5, Ubiquitin carboxyl-terminal hydrolase isozyme L5 (Homo sapiens) (UniProt Q9Y5K5); experiment: Inhibition of UCHL5 in human MDA-MB-231 cells assessed as reduction in enzyme-Ub-VS conjugation at 25 to 50 uM preincubated for 30 mins followed by incubation with Ub-VS for 11 mins in presence of Ub-VS by Western blot analysis; assay type: cell-based; conditions: dose 25-50 µM, time 41.0 min
# T5 sequence (whole entry): T1 sequence (Q9Y5K5 whole entry)
# In short: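 Lysate (20 μg protein) preincubated with inhibitor 30 min at RT in same buffer without detergent, then Ub-VS 1 μM for 11 min at RT; SDS quench, 12% SDS-PAGE, anti-UCHL5 and β-actin blot; 2 independent experiments.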
# [7] = biological target: T5, Ubiquitin carboxyl-terminal hydrolase isozyme L5 (Homo sapiens); experiment: Potency index, ratio of (R)-tiaprofenic acid IC50 to test compound IC50 for inhibition of N-terminal His6-tagged recombinant human UCHL5 expressed in Escherichia coli BL21 (DE3) codon cells incubated for 30 mins by fluorescence based assay
Compound,IC50 [1] [µM],also measured
CC(=O)Nc1cccc(-c2cn(Cc3cc(C(=O)O)cc(-c4ccccc4C(=O)O)c3)nn2)c1,96.2,
CC(=O)Nc1ccc(-c2cn(Cc3cc(C(=O)O)cc(-c4ccccc4C(=O)O)c3)nn2)cc1,80.9,
O=C(O)c1cc(Cn2cc(-c3ccc(NC(=O)c4ccccc4)cc3)nn2)cc(-c2ccccc2C(=O)O)c1,215,
NS(=O)(=O)Nc1ccc(-c2cn(Cc3cc(C(=O)O)cc(-c4ccccc4C(=O)O)c3)nn2)cc1,84.5,
O=C(O)c1cc(Cn2cc(-c3cccnc3)nn2)cc(-c2ccccc2C(=O)O)c1,252,
CC(C(=O)O)c1ccc(C(=O)c2cccc(-c3ccccc3C(=O)O)c2)s1 (stereo not given),89.1,Ratio IC50 [7]: 33
Nc1ccc(-c2cn(Cc3cc(C(=O)O)cc(-c4ccc(C(=O)O)cc4)c3)nn2)cc1,284,
CC(C(=O)O)c1ccc(C(=O)c2ccccc2)s1 (stereo not given) [TIAPROFENIC ACID],2950,
CC(C(=O)O)c1ccc(C(=O)c2cccc(-c3occc3C(=O)O)c2)s1 (stereo not given),75.7,

# Second part, led by results:
IC50 [1] [µM],Compound,also measured
80.5,Nc1ccc(-c2cn(Cc3cc(C(=O)O)cc(-c4ccccc4C(=O)O)c3)nn2)cc1,
72.6,Nc1cccc(-c2cn(Cc3cc(C(=O)O)cc(-c4ccccc4C(=O)O)c3)nn2)c1,
116,Nc1ccc(-c2cn(Cc3cccc(-c4ccccc4C(=O)O)c3)nn2)cc1,
32.9,Nc1ccc(-c2cn(Cc3cc(C(=O)O)cc(-c4cccc(C(=O)O)c4)c3)nn2)cc1,IC50 [2]: 92 µM; inhibition [3]: Dose-dependent effect; inhibition (Homo sapiens): 70%; inhibition [4]: Dose-dependent effect; IC50 [5]: 74 µM; inhibition [6]: Active
